Reference: ChEMBL document CHEMBL4689842, “EUbOPEN Chemogenomics Library wave 1” (2021)

System: U2OS
Experiment: Multiplex assay against U2OS
Type: toxicity, cell-based
Conditions: human
Summary of the method: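 On a CQ1 microscope at 37°C and 5% CO2, live cells were imaged after compound addition. They had been stained at seeding with Hoechst33342, BioTracker Green Microtubule Cytoskeleton Dye, MitoTracker Red and Annexin V Alexa Fluor 680. CellPathfinder machine-learning gating assigned cells to Hoechst high-intensity objects or normal cells, normal cells to healthy, pyknosed or fragmented nuclei, and pyknosed cells to mitotic or apoptotic. Tubulin, mitochondrial-mass and membrane-permeability phenotypes are per cents of healthy-nucleus cells.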

[1] = 12 h, 1 µM, compound concentration 1 uM, replicate 1
[2] = 12 h, 1 µM, compound concentration 1 uM, replicate 2
[3] = 12 h, 10 µM, compound concentration 10 uM, replicate 1
[4] = 12 h, 10 µM, compound concentration 10 uM, replicate 2
[5] = 24 h, 1 µM, compound concentration 1 uM, replicate 1
[6] = 24 h, 1 µM, compound concentration 1 uM, replicate 2
[7] = 24 h, 10 µM, compound concentration 10 uM, replicate 1
[8] = 24 h, 10 µM, compound concentration 10 uM, replicate 2
[9] = 48 h, 1 µM, compound concentration 1 uM, replicate 1
[10] = 48 h, 1 µM, compound concentration 1 uM, replicate 2
[11] = 48 h, 10 µM, compound concentration 10 uM, replicate 1
[12] = 48 h, 10 µM, compound concentration 10 uM, replicate 2

Cl.O=c1c2cccn2c2ccccc2n1CCCN1CCC(c2ccc(Cl)cc2)CC1
Population Apoptotic (%) [1]: 53% | Population Fragmented Nuclei (%) [1]: 8% | Population Healthy Nuclei (%) [1]: 77% | Population Hoechst High Intensity Objects (%) [1]: 7% | Population Membrane Permeable-Phenotype (%) [1]: 2% | Population Mitochondria Different-Phenotype (%) [1]: 55% | Population Mitotic Cells (%) [1]: 46% | Population Normal (%) [1]: 92% | Population Pyknosed Nuclei (%) [1]: 14% | Population Tubulin-Different-Phenotype (%) [1]: 39% | Total Cell Count [1]: 233 | Population Apoptotic (%) [2]: 60% | Population Fragmented Nuclei (%) [2]: 16% | Population Healthy Nuclei (%) [2]: 73% | Population Hoechst High Intensity Objects (%) [2]: 8% | Population Membrane Permeable-Phenotype (%) [2]: 0% | Population Mitochondria Different-Phenotype (%) [2]: 56% | Population Mitotic Cells (%) [2]: 40% | Population Normal (%) [2]: 91% | Population Pyknosed Nuclei (%) [2]: 9% | Population Tubulin-Different-Phenotype (%) [2]: 30% | Total Cell Count [2]: 119 | Population Apoptotic (%) [3]: 81% | Population Healthy Nuclei (%) [3]: 58% | Population Hoechst High Intensity Objects (%) [3]: 8% | Population Membrane Permeable-Phenotype (%) [3]: 61% | Population Mitotic Cells (%) [3]: 18% | Population Normal (%) [3]: 91% | Population Pyknosed Nuclei (%) [3]: 20% | Population Tubulin-Different-Phenotype (%) [3]: 99% | Total Cell Count [3]: 201 | Population Apoptotic (%) [4]: 78% | Population Fragmented Nuclei (%) [4]: 21% | Population Healthy Nuclei (%) [4]: 57% | Population Hoechst High Intensity Objects (%) [4]: 11% | Population Membrane Permeable-Phenotype (%) [4]: 74% | Population Mitochondria Different-Phenotype (%) [4]: 98% | Population Mitotic Cells (%) [4]: 21% | Population Normal (%) [4]: 89% | Population Pyknosed Nuclei (%) [4]: 21% | Population Tubulin-Different-Phenotype (%) [4]: 98% | Total Cell Count [4]: 58 | Population Apoptotic (%) [5]: 55% | Population Fragmented Nuclei (%) [5]: 9% | Population Healthy Nuclei (%) [5]: 73% | Population Hoechst High Intensity Objects (%) [5]: 4% | Population Membrane Permeable-Phenotype (%) [5]: 0% | Population Mitochondria Different-Phenotype (%) [5]: 45% | Population Mitotic Cells (%) [5]: 44% | Population Normal (%) [5]: 95% | Population Pyknosed Nuclei (%) [5]: 16% | Population Tubulin-Different-Phenotype (%) [5]: 26% | Total Cell Count [5]: 300 | Population Apoptotic (%) [6]: 25% | Population Fragmented Nuclei (%) [6]: 16% | Population Healthy Nuclei (%) [6]: 70% | Population Hoechst High Intensity Objects (%) [6]: 7% | Population Membrane Permeable-Phenotype (%) [6]: 2% | Population Mitochondria Different-Phenotype (%) [6]: 38% | Population Mitotic Cells (%) [6]: 75% | Population Normal (%) [6]: 92% | Population Pyknosed Nuclei (%) [6]: 13% | Population Tubulin-Different-Phenotype (%) [6]: 19% | Total Cell Count [6]: 147 | Population Apoptotic (%) [7]: 88% | Population Fragmented Nuclei (%) [7]: 21% | Population Healthy Nuclei (%) [7]: 45% | Population Hoechst High Intensity Objects (%) [7]: 6% | Population Membrane Permeable-Phenotype (%) [7]: 76% | Population Mitochondria Different-Phenotype (%) [7]: 96% | Population Mitotic Cells (%) [7]: 11% | Population Normal (%) [7]: 93% | Population Pyknosed Nuclei (%) [7]: 33% | Population Tubulin-Different-Phenotype (%) [7]: 100% | Total Cell Count [7]: 229 | Population Apoptotic (%) [8]: 87% | Population Fragmented Nuclei (%) [8]: 14% | Population Healthy Nuclei (%) [8]: 64% | Population Hoechst High Intensity Objects (%) [8]: 7% | Population Membrane Permeable-Phenotype (%) [8]: 72% | Population Mitochondria Different-Phenotype (%) [8]: 98% | Population Mitotic Cells (%) [8]: 12% | Population Normal (%) [8]: 92% | Population Pyknosed Nuclei (%) [8]: 20% | Population Tubulin-Different-Phenotype (%) [8]: 98% | Total Cell Count [8]: 65 | Population Apoptotic (%) [9]: 51% | Population Fragmented Nuclei (%) [9]: 6% | Population Healthy Nuclei (%) [9]: 82% | Population Hoechst High Intensity Objects (%) [9]: 4% | Population Membrane Permeable-Phenotype (%) [9]: 2% | Population Mitochondria Different-Phenotype (%) [9]: 17% | Population Mitotic Cells (%) [9]: 48% | Population Normal (%) [9]: 95% | Population Pyknosed Nuclei (%) [9]: 10% | Population Tubulin-Different-Phenotype (%) [9]: 11% | Total Cell Count [9]: 287 | Population Apoptotic (%) [10]: 62% | Population Fragmented Nuclei (%) [10]: 18% | Population Healthy Nuclei (%) [10]: 70% | Population Hoechst High Intensity Objects (%) [10]: 5% | Population Membrane Permeable-Phenotype (%) [10]: 4% | Population Mitochondria Different-Phenotype (%) [10]: 24% | Population Mitotic Cells (%) [10]: 37% | Population Normal (%) [10]: 94% | Population Pyknosed Nuclei (%) [10]: 11% | Population Tubulin-Different-Phenotype (%) [10]: 18% | Total Cell Count [10]: 131 | Population Apoptotic (%) [11]: 87% | Population Fragmented Nuclei (%) [11]: 18% | Population Healthy Nuclei (%) [11]: 28% | Population Hoechst High Intensity Objects (%) [11]: 12% | Population Membrane Permeable-Phenotype (%) [11]: 84% | Population Mitochondria Different-Phenotype (%) [11]: 100% | Population Mitotic Cells (%) [11]: 12% | Population Normal (%) [11]: 87% | Population Pyknosed Nuclei (%) [11]: 53% | Population Tubulin-Different-Phenotype (%) [11]: 100% | Total Cell Count [11]: 318 | Population Apoptotic (%) [12]: 88% | Population Fragmented Nuclei (%) [12]: 16% | Population Healthy Nuclei (%) [12]: 46% | Population Hoechst High Intensity Objects (%) [12]: 10% | Population Membrane Permeable-Phenotype (%) [12]: 67% | Population Mitochondria Different-Phenotype (%) [12]: 97% | Population Mitotic Cells (%) [12]: 11% | Population Normal (%) [12]: 89% | Population Pyknosed Nuclei (%) [12]: 36% | Population Tubulin-Different-Phenotype (%) [12]: 97% | Total Cell Count [12]: 74
